Measured values reported in ChEMBL document CHEMBL4312003, “Optimization of biaryloxazolidinone as promising antibacterial agents against antibiotic-susceptible and antibiotic-resistant gram-positive bacteria” (Eur J Med Chem, 2020).
Converted amounts (≈) assume the structure as drawn.

Legend:
[1] = system: Staphylococcus aureus; test: Antibacterial activity against Staphylococcus aureus ATCC 29213 assessed as complete reduction in bacterial cell growth by CLSI protocol based broth liquid microdilution method; assay type: functional
In short: (§1)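 Broth liquid microdilution per CLSI guidelines; isolates identified on an automated MicroScan system before testing. MIC taken as lowest concentration giving total inhibition of bacterial growth, reported in μg/mL. S. aureus ATCC29213 run as the control strain.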

[2] = system: Staphylococcus aureus; test: Antibacterial activity against methicillin-resistant Staphylococcus aureus assessed as complete reduction in bacterial cell growth by CLSI protocol based broth liquid microdilution method; assay type: functional; in short: as §1
[3] = system: Staphylococcus aureus; test: Antibacterial activity against methicillin-sensitive Staphylococcus aureus assessed as complete reduction in bacterial cell growth by CLSI protocol based broth liquid microdilution method; assay type: functional; in short: as §1
[4] = system: Enterococcus faecalis; test: Antibacterial activity against linezolid-resistant Enterococcus faecalis assessed as complete reduction in bacterial cell growth by CLSI protocol based broth liquid microdilution method; assay type: functional; in short: as §1
[5] = system: Enterococcus faecium; test: Antibacterial activity against vancomycin-resistant Enterococcus faecium assessed as complete reduction in bacterial cell growth by CLSI protocol based broth liquid microdilution method; assay type: functional; in short: as §1
[6] = biological target: T1, MAO-A (Homo sapiens, UniProt P21397); test: Inhibition of recombinant human MAO-A (active motif 31502) at 30 uM using luciferin as substrate incubated for 15 mins followed by substrate addition and measured after 60 mins by luminescence based method relative to control; details: probe luciferin
T1 sequence (P21397 whole entry): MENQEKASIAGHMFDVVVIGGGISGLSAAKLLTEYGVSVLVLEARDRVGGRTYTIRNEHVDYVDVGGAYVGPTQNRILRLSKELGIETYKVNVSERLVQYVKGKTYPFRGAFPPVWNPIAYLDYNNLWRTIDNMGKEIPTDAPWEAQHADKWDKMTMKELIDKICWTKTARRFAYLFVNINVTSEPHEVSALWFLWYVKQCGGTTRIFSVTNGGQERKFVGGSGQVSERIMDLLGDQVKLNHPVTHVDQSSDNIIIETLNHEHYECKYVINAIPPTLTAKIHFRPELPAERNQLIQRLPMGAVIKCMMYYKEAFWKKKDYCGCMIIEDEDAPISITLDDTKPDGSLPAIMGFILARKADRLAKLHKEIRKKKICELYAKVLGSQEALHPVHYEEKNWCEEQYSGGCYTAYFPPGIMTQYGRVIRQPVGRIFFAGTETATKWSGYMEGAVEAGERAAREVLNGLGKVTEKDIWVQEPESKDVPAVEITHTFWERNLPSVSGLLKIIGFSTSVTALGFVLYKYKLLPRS
In short: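 Recombinant human MAO-A was measured with the MAO-Glo kit, modified. Compounds were in DMSO (1% DMSO final) and preincubated with enzyme 15 min at room temperature. Luciferin-derivative substrate was then added and the reaction run 60 min at room temperature. Luciferase detection reagent was added for 20 min and luminescence read. Buffer without enzyme served as the 100% inhibition control; DMSO alone as the no-inhibition control. Percent inhibition = (Max − signal)/(Max − Min)×100.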

[7] = system: Staphylococcus aureus; test: Antibacterial activity against clinical isolates of methicillin-sensitive Staphylococcus aureus assessed as reduction in bacterial cell growth by CLSI protocol based broth microdilution method; assay type: functional; in short: as §1
[8] = system: Enterococcus faecalis; test: Antibacterial activity against clinical isolates of linezolid-resistant Enterococcus faecalis assessed as complete reduction in bacterial cell growth by CLSI protocol based broth liquid microdilution method; assay type: functional; in short: as §1
[9] = system: Enterococcus faecium; test: Antibacterial activity against clinical isolates of vancomycin-resistant Enterococcus faecium assessed as complete reduction in bacterial cell growth by CLSI protocol based broth liquid microdilution method; assay type: functional; in short: as §1
[10] = system: HepG2; test: Cytotoxicity against human HepG2 cells assessed as reduction in cell viability incubated for 48 hrs by MTT assay; assay type: cell-based; details: HepG2, 48 h
In short: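 HepG2 cells were grown in RPMI1640 with 10% FBS and plated at about 4×10^4 cells/well in MEM. After 24 h at 37 °C in 5% CO2, compounds were added at the indicated final concentrations for 48 h. MTT was added (0.5 mg/mL final) for 4 h at 37 °C and the formazan dissolved in DMSO. Absorbance was read at 492 nm (630 nm reference). Each compound was tested three times; IC50 given as mean ± SD.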

[11] = Stability in human liver microsomes assessed as half life at 1.5 uM preincubated for 5 mins with NADPH and measured after 45 mins by LC/MS analysis; assay type: ADME, Microsome; details: microsomes, 0.75 h, 1.5 µM
In short: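 Compound solution at 1.5 µM with 0.75 mg/mL microsomes (before NADPH addition) was preincubated 5 min at 37 °C. Reactions were started with NADPH (6 mM stock). Samples were quenched with acetonitrile containing internal standard at 0, 5, 15, 30 and 45 min, then centrifuged, and the supernatant was diluted with water for LC/MS. Runs were in duplicate. T1/2 = ln2/k from the log-linear slope, and CLint was derived from T1/2.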

Row | Structure (SMILES) | MIC [1] [µg/mL] | MIC [2] [µg/mL] | MIC [3] [µg/mL] | MIC [4] [µg/mL] | MIC [5] [µg/mL] | inhibition at 1 h, 30 µM [6] [%] | MIC [7] [µg/mL] | MIC [8] [µg/mL] | MIC [9] [µg/mL] | IC50 [10] [µM] | Stability [11]
1 | CC(=O)NC[C@H]1CN(c2ccc(-c3ccc(/C=N/N4CCOCC4)c(O)c3)c(F)c2)C(=O)O1 | 0.25 (≈ 0.548 µM) | 0.25 (≈ 0.548 µM) | 0.25 (≈ 0.548 µM) | 0.25 (≈ 0.548 µM) | 0.25 (≈ 0.548 µM) |  |  |  |  |  | 
2 | CC(=O)NC[C@H]1CN(c2ccc(-c3ccc(/C=N/N4CCNCC4)c(F)c3)c(F)c2)C(=O)O1 | 0.5 (≈ 1.09 µM) | 0.5 (≈ 1.09 µM) | 0.5 (≈ 1.09 µM) | 0.5 (≈ 1.09 µM) | 0.5 (≈ 1.09 µM) |  |  |  |  |  | 
3 | CCC(=O)N1CCN(/N=C/c2ccc(-c3ccc(N4C[C@H](CNC(C)=O)OC4=O)cc3F)cn2)CC1 | 1 (≈ 2.01 µM) | 1 (≈ 2.01 µM) | 1 (≈ 2.01 µM) | 1 (≈ 2.01 µM) | 0.5 (≈ 1.01 µM) |  |  |  |  |  | 
4 | CC(=O)NC[C@H]1CN(c2ccc(-c3ccc(/C=N/N4CCN(C)CC4)cn3)c(F)c2)C(=O)O1 | 2 (≈ 4.4 µM) | 1 (≈ 2.2 µM) | 2 (≈ 4.4 µM) | 2 (≈ 4.4 µM) | 2 (≈ 4.4 µM) |  |  |  |  |  | 
5 | CC(=O)NC[C@H]1CN(c2ccc(-c3ccc(/C=N/N4CCSCC4)c(C)c3)c(F)c2)C(=O)O1 | 2 (≈ 4.25 µM) | 1 (≈ 2.13 µM) | 1 (≈ 2.13 µM) | 2 (≈ 4.25 µM) | 1 (≈ 2.13 µM) |  |  |  |  |  | 
6 | CC(=O)NC[C@H]1CN(c2ccc(-c3ccc(/C=N/N4CCN(C(=O)c5ccccc5)CC4)nc3)c(F)c2)C(=O)O1 | 1 (≈ 1.84 µM) | 1 (≈ 1.84 µM) | 2 (≈ 3.67 µM) | 2 (≈ 3.67 µM) | 1 (≈ 1.84 µM) |  |  |  |  |  | 
7 | CC(=O)NC[C@H]1CN(c2ccc(-c3ccc(/C=N/N4CCNCC4)cn3)c(F)c2)C(=O)O1 | 2 (≈ 4.54 µM) | 2 (≈ 4.54 µM) | 2 (≈ 4.54 µM) | 2 (≈ 4.54 µM) | 2 (≈ 4.54 µM) |  |  |  |  |  | 
8 | CC(=O)NC[C@H]1CN(c2ccc(-c3ccc(/C=N/N4CCOCC4)c(F)c3)c(F)c2)C(=O)O1 | 0.25 (≈ 0.545 µM) | 0.25 (≈ 0.545 µM) | 0.25 (≈ 0.545 µM) | 0.25 (≈ 0.545 µM) | 0.25 (≈ 0.545 µM) | 80 |  |  |  |  | 
9 | CC(=O)NC[C@H]1CN(c2ccc(-c3ccc(/C=N/N4CCNCC4)c(C)c3)c(F)c2)C(=O)O1 | 0.5 (≈ 1.1 µM) | 0.5 (≈ 1.1 µM) | 0.5 (≈ 1.1 µM) | 0.5 (≈ 1.1 µM) | 0.5 (≈ 1.1 µM) |  |  |  |  |  | 
10 | CC(=O)NC[C@H]1CN(c2ccc(-c3ccc(/C=N/N4CCS(=O)(=O)CC4)c(O)c3)c(F)c2)C(=O)O1 | 0.125 (≈ 0.248 µM) | 0.25 (≈ 0.496 µM) | 0.25 (≈ 0.496 µM) | 0.25 (≈ 0.496 µM) | 0.25 (≈ 0.496 µM) | 67 | 1 to 2 (≈ 1.98 to 3.96 µM) | 1 to 2 (≈ 1.98 to 3.96 µM) | 1 to 2 (≈ 1.98 to 3.96 µM) |  | 
11 | CC(=O)NC[C@H]1CN(c2ccc(-c3ccc(/C=N/N4CC[S+]([O-])CC4)nc3)c(F)c2)C(=O)O1 | 0.25 (≈ 0.528 µM) | 0.25 (≈ 0.528 µM) | 0.5 (≈ 1.06 µM) | 0.5 (≈ 1.06 µM) | 0.5 (≈ 1.06 µM) |  |  |  |  |  | 
12 | CC(=O)NC[C@H]1CN(c2ccc(-c3ccc(/C=N/N4CCN(C)CC4)c(C(F)(F)F)c3)c(F)c2)C(=O)O1 | 2 (≈ 3.83 µM) | 2 (≈ 3.83 µM) | 2 (≈ 3.83 µM) | 2 (≈ 3.83 µM) | 2 (≈ 3.83 µM) |  |  |  |  |  | 
13 | COC(=O)N1CCN(/N=C/c2ccc(-c3ccc(N4C[C@H](CNC(C)=O)OC4=O)cc3F)cn2)CC1 | 1 (≈ 2.01 µM) | 1 (≈ 2.01 µM) | 2 (≈ 4.01 µM) | 1 (≈ 2.01 µM) | 0.5 (≈ 1 µM) |  |  |  |  |  | 
14 | CC(=O)NC[C@H]1CN(c2ccc(N3CCOCC3)c(F)c2)C(=O)O1 [LINEZOLID] | 1 (≈ 2.96 µM) | 1 (≈ 2.96 µM) | 1 (≈ 2.96 µM) | > 16 | 2 (≈ 5.93 µM) |  | 1 to 4 (≈ 2.96 to 11.9 µM) | > 16 | 1 to 4 (≈ 2.96 to 11.9 µM) | > 25 | Stable
